Results reported in ChEMBL document CHEMBL1140876, “Synthesis and antibacterial property of quinolines with potent DNA gyrase activity” (2009).
In brackets after ≈: the same amount, converted by molar mass. Activity calls are given as the source filed them. The rule behind the calls is not given here.

What was measured:
[1] = Inhibition of DNA gyrase assessed as conversion of relaxed pBR322 to supercoiled form
Summary of the method: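 Supercoiling in 15 µL reactions: gyrase assay buffer, 150 ng relaxed pBR322, 2–3 µL purified DNA gyrase, 3 h at 37 °C (E. coli); stopped with 50% glycerol/0.25% bromophenol blue; 1% agarose in 1× TBE pH 8.3, 90 V 3 h; ethidium bromide stain; supercoiled band brightness by densitometry. Ciprofloxacin comparator.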

[2] = Inhibition of DNA gyrase assessed as pBR322 DNA relaxation at 5 uM
Summary of the method: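 Relaxation without ATP: gyrase (60 nM) with supercoiled pBR322 DNA (6 nM) and drug at […] for 1 h at 37 °C; relaxation judged by gel. Ciprofloxacin, novobiocin and nalidixic acid comparators.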

[3] = system: Escherichia coli; assay: Inhibition of DNA gyrase gene expression in Escherichia coli assessed as decrease in band intensity by RT-PCR amplification
Summary of the method: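 E. coli treated with drug; total RNA from cells sampled up to 24 h; 2 µg RNA to cDNA with MMLV reverse transcriptase; gyrase gene PCR (94 °C 4 min initial denaturation, 72 °C 7 min final extension); products on agarose gel, band intensity normalized to GAPDH; untreated cells as negative control.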

[4] = system: Staphylococcus aureus; assay: Antimicrobial activity against Staphylococcus aureus by broth microdilution assay; type: functional
Summary of the method: (§1)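 Broth microdilution per NCCLS 1997 in 96-well plate; final inoculum 10^5 cfu/mL; incubated 35.7 °C in air 18–20 h; MIC read as lowest concentration with no visible growth.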

[5] = system: Escherichia coli; assay: Antimicrobial activity against Escherichia coli by broth microdilution assay; type: functional; summary of the method: as §1
[6] = system: Pseudomonas aeruginosa; assay: Antimicrobial activity against Pseudomonas aeruginosa by broth microdilution assay; type: functional; summary of the method: as §1
[7] = system: Klebsiella pneumoniae; assay: Antimicrobial activity against Klebsiella pneumoniae by broth microdilution assay; type: functional; summary of the method: as §1
[8] = system: Salmonella typhi; assay: Antimicrobial activity against Salmonella typhi by broth microdilution assay; type: functional, Salmonella enterica subsp. enterica serovar Typhi; settings: Salmonella enterica
Summary of the method: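 Broth microdilution in 96-well plates following the NCCLS 1997 protocol. Final inoculum was 10^5 cfu/mL, with a control organism run alongside. Plates were incubated at 35.7 °C in air for 18–20 h. MIC is the lowest concentration with no visible growth.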

[9] = system: Bacillus subtilis; assay: Antimicrobial activity against Bacillus subtilis by broth microdilution assay; type: functional; summary of the method: as §1
[10] = system: Staphylococcus aureus; assay: Antimicrobial activity against Staphylococcus aureus at 5 ug after 24 hrs by disk diffusion method; type: functional; settings: read-out: IZ
Summary of the method: (§2)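 Inoculum made in 0.85% saline against McFarland standard, swabbed evenly onto nutrient agar; sterile filter-paper discs set equidistant and loaded with equal volumes of drug at varying amounts; zone of inhibition measured after 24 h at 37 °C; ciprofloxacin reference.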

[11] = system: Escherichia coli; assay: Antimicrobial activity against Escherichia coli at 5 ug after 24 hrs by disk diffusion method; type: functional; settings: read-out: IZ; summary of the method: as §2
[12] = system: Pseudomonas aeruginosa; assay: Antimicrobial activity against Pseudomonas aeruginosa at 5 ug after 24 hrs by disk diffusion method; type: functional; settings: read-out: IZ; summary of the method: as §2
[13] = system: Klebsiella pneumoniae; assay: Antimicrobial activity against Klebsiella pneumoniae at 5 ug after 24 hrs by disk diffusion method; type: functional; settings: read-out: IZ; summary of the method: as §2
[14] = system: Salmonella typhimurium; assay: Antimicrobial activity against Salmonella Typhimurium at 5 ug after 24 hrs by disk diffusion method; type: functional, Salmonella enterica subsp. enterica serovar Typhimurium; settings: Salmonella enterica, read-out: IZ; summary of the method: as §2
[15] = system: Staphylococcus aureus; assay: Antimicrobial activity against Staphylococcus aureus at 10 ug after 24 hrs by disk diffusion method; type: functional; settings: read-out: IZ; summary of the method: as §2
[16] = system: Escherichia coli; assay: Antimicrobial activity against Escherichia coli at 10 ug after 24 hrs by disk diffusion method; type: functional; settings: read-out: IZ; summary of the method: as §2
[17] = system: Pseudomonas aeruginosa; assay: Antimicrobial activity against Pseudomonas aeruginosa at 10 ug after 24 hrs by disk diffusion method; type: functional; settings: read-out: IZ; summary of the method: as §2
[18] = system: Klebsiella pneumoniae; assay: Antimicrobial activity against Klebsiella pneumoniae at 10 ug after 24 hrs by disk diffusion method; type: functional; settings: read-out: IZ; summary of the method: as §2
[19] = system: Salmonella typhimurium; assay: Antimicrobial activity against Salmonella Typhimurium at 10 ug after 24 hrs by disk diffusion method; type: functional, Salmonella enterica subsp. enterica serovar Typhimurium; settings: Salmonella enterica, read-out: IZ; summary of the method: as §2
[20] = system: Bacillus subtilis; assay: Antimicrobial activity against Bacillus subtilis at 10 ug after 24 hrs by disk diffusion method; type: functional; settings: read-out: IZ; summary of the method: as §2
[21] = system: Staphylococcus aureus; assay: Antimicrobial activity against Staphylococcus aureus at 15 ug after 24 hrs by disk diffusion method; type: functional; settings: read-out: IZ; summary of the method: as §2
[22] = system: Escherichia coli; assay: Antimicrobial activity against Escherichia coli at 15 ug after 24 hrs by disk diffusion method; type: functional; settings: read-out: IZ; summary of the method: as §2
[23] = system: Pseudomonas aeruginosa; assay: Antimicrobial activity against Pseudomonas aeruginosa at 15 ug after 24 hrs by disk diffusion method; type: functional; settings: read-out: IZ; summary of the method: as §2
[24] = system: Klebsiella pneumoniae; assay: Antimicrobial activity against Klebsiella pneumoniae at 15 ug after 24 hrs by disk diffusion method; type: functional; settings: read-out: IZ; summary of the method: as §2
[25] = system: Salmonella typhimurium; assay: Antimicrobial activity against Salmonella Typhimurium at 15 ug after 24 hrs by disk diffusion method; type: functional, Salmonella enterica subsp. enterica serovar Typhimurium; settings: Salmonella enterica, read-out: IZ; summary of the method: as §2
[26] = system: Bacillus subtilis; assay: Antimicrobial activity against Bacillus subtilis at 15 ug after 24 hrs by disk diffusion method; type: functional; settings: read-out: IZ; summary of the method: as §2
[27] = system: Staphylococcus aureus; assay: Antimicrobial activity against Staphylococcus aureus at 20 ug after 24 hrs by disk diffusion method; type: functional; settings: read-out: IZ; summary of the method: as §2
[28] = system: Escherichia coli; assay: Antimicrobial activity against Escherichia coli at 20 ug after 24 hrs by disk diffusion method; type: functional; settings: read-out: IZ; summary of the method: as §2
[29] = system: Pseudomonas aeruginosa; assay: Antimicrobial activity against Pseudomonas aeruginosa at 20 ug after 24 hrs by disk diffusion method; type: functional; settings: read-out: IZ; summary of the method: as §2
[30] = system: Klebsiella pneumoniae; assay: Antimicrobial activity against Klebsiella pneumoniae at 20 ug after 24 hrs by disk diffusion method; type: functional; settings: read-out: IZ; summary of the method: as §2
[31] = system: Salmonella typhimurium; assay: Antimicrobial activity against Salmonella Typhimurium at 20 ug after 24 hrs by disk diffusion method; type: functional, Salmonella enterica subsp. enterica serovar Typhimurium; settings: Salmonella enterica, read-out: IZ; summary of the method: as §2
[32] = system: Bacillus subtilis; assay: Antimicrobial activity against Bacillus subtilis at 20 ug after 24 hrs by disk diffusion method; type: functional; settings: read-out: IZ; summary of the method: as §2
[33] = system: Staphylococcus aureus; assay: Antimicrobial activity against Staphylococcus aureus at 25 ug after 24 hrs by disk diffusion method; type: functional; settings: read-out: IZ; summary of the method: as §2
[34] = system: Escherichia coli; assay: Antimicrobial activity against Escherichia coli at 25 ug after 24 hrs by disk diffusion method; type: functional; settings: read-out: IZ; summary of the method: as §2
[35] = system: Pseudomonas aeruginosa; assay: Antimicrobial activity against Pseudomonas aeruginosa at 25 ug after 24 hrs by disk diffusion method; type: functional; settings: read-out: IZ; summary of the method: as §2
[36] = system: Klebsiella pneumoniae; assay: Antimicrobial activity against Klebsiella pneumoniae at 25 ug after 24 hrs by disk diffusion method; type: functional; settings: read-out: IZ; summary of the method: as §2
[37] = system: Salmonella typhimurium; assay: Antimicrobial activity against Salmonella Typhimurium at 25 ug after 24 hrs by disk diffusion method; type: functional, Salmonella enterica subsp. enterica serovar Typhimurium; settings: Salmonella enterica, read-out: IZ; summary of the method: as §2
[38] = system: Bacillus subtilis; assay: Antimicrobial activity against Bacillus subtilis at 25 ug after 24 hrs by disk diffusion method; type: functional; settings: read-out: IZ; summary of the method: as §2

**Q.** Which results are given for `COc1ccc2c(c1)C(c1ccccc1)[C@@H]1Cn3cccc3[C@@H]1N2` (some centres undefined)?
**A.** Activity [1]: Active; Activity [2]: inactive; Activity [3]: Active; MIC50 [4]: 0.5 µg/mL (≈ 1.58 µM); MIC90 [4]: 0.5 µg/mL (≈ 1.58 µM); MIC50 [5]: 0.125 µg/mL (≈ 0.395 µM); MIC90 [5]: 0.25 µg/mL (≈ 0.79 µM); MIC50 [6]: 0.125 µg/mL (≈ 0.395 µM); MIC90 [6]: 1 µg/mL (≈ 3.16 µM); MIC50 [7]: 0.25 µg/mL (≈ 0.79 µM); MIC90 [7]: 2 µg/mL (≈ 6.32 µM); MIC50 [8]: 0.06 µg/mL (≈ 0.19 µM); MIC90 [8]: 0.15 µg/mL (≈ 0.474 µM); MIC50 [9]: 0.3 µg/mL (≈ 0.948 µM); MIC90 [9]: 2 µg/mL (≈ 6.32 µM); zone of inhibition at 5 µg/disc [10]: 20 mm; zone of inhibition at 5 µg/disc [11]: 12 mm; zone of inhibition at 5 µg/disc [12]: 24 mm; zone of inhibition at 5 µg/disc [13]: 10 mm; zone of inhibition at 5 µg/disc [14]: 10 mm; zone of inhibition at 10 µg/disc [15]: 24 mm; zone of inhibition at 10 µg/disc [16]: 14 mm; zone of inhibition at 10 µg/disc [17]: 26 mm; zone of inhibition at 10 µg/disc [18]: 14 mm; zone of inhibition at 10 µg/disc [19]: 16 mm; zone of inhibition at 10 µg/disc [20]: 8 mm; zone of inhibition at 15 µg/disc [21]: 26 mm; zone of inhibition at 15 µg/disc [22]: 16 mm; zone of inhibition at 15 µg/disc [23]: 28 mm; zone of inhibition at 15 µg/disc [24]: 16 mm; zone of inhibition at 15 µg/disc [25]: 18 mm; zone of inhibition at 15 µg/disc [26]: 9 mm; zone of inhibition at 20 µg/disc [27]: 30 mm; zone of inhibition at 20 µg/disc [28]: 22 mm; zone of inhibition at 20 µg/disc [29]: 34 mm; zone of inhibition at 20 µg/disc [30]: 24 mm; zone of inhibition at 20 µg/disc [31]: 22 mm; zone of inhibition at 20 µg/disc [32]: 10 mm; zone of inhibition at 25 µg/disc [33]: 36 mm; zone of inhibition at 25 µg/disc [34]: 23 mm; zone of inhibition at 25 µg/disc [35]: 36 mm; zone of inhibition at 25 µg/disc [36]: 26 mm; zone of inhibition at 25 µg/disc [37]: 24 mm; zone of inhibition at 25 µg/disc [38]: 11 mm
